Measured values published in ChEMBL document CHEMBL1649574, “Prevalence and characterization of heterogeneous vancomycin-intermediate Staphylococcus aureus isolates from 14 cities in China” (2009).
In brackets after ≈: the same amount, converted by molar mass.

Tests used:
Assay type in all cases: functional
Staphylococcus aureus [1] = experiment: Antimicrobial activity against SCCmec type II vancomycin-intermediate Staphylococcus aureus isolate b2k4781 by agar dilution method
In short: (§1)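 Agar-dilution MICs were measured on a subset of 200 blood MRSA isolates from China. Agents: oxacillin, rifampin, gentamicin, levofloxacin, erythromycin, vancomycin, teicoplanin, tigecycline, ceftobiprole and linezolid. Phenotype came from the PAP-AUC ratio of each isolate to S. aureus Mu3 (VSSA <0.9; hVISA 0.9 to 1.3; VISA ≥1.3), read on BHI agar with 0 to 8.0 mg/liter vancomycin after 48 h at 35°C.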

Staphylococcus aureus [2] = experiment: Antimicrobial activity against SCCmec type III vancomycin-intermediate Staphylococcus aureus isolate bd4768 by agar dilution method; in short: as §1
Staphylococcus aureus [3] = experiment: Antimicrobial activity against SCCmec type III vancomycin-intermediate Staphylococcus aureus isolate gz07030 by agar dilution method; in short: as §1
Staphylococcus aureus [4] = experiment: Antimicrobial activity against SCCmec type III vancomycin-intermediate Staphylococcus aureus isolate b3k2345 by agar dilution method; in short: as §1
Staphylococcus aureus [5] = experiment: Antimicrobial activity against SCCmec type III vancomycin-intermediate Staphylococcus aureus isolate gz06051 by agar dilution method; in short: as §1
Staphylococcus aureus [6] = experiment: Antimicrobial activity against SCCmec type III vancomycin-intermediate Staphylococcus aureus isolate 15b52 by agar dilution method; in short: as §1
Staphylococcus aureus [7] = experiment: Antimicrobial activity against SCCmec type III vancomycin-intermediate Staphylococcus aureus isolate b6k1642 by agar dilution method; in short: as §1
Staphylococcus aureus [8] = experiment: Antimicrobial activity against SCCmec type II vancomycin-intermediate Staphylococcus aureus isolate 4sy32 by agar dilution method; in short: as §1
Staphylococcus aureus [9] = experiment: Antimicrobial activity against SCCmec type III vancomycin-intermediate Staphylococcus aureus isolate gs07022 by agar dilution method; in short: as §1
Staphylococcus aureus [10] = experiment: Antimicrobial activity against SCCmec type III vancomycin-intermediate Staphylococcus aureus isolate b6k7974 by agar dilution method; in short: as §1
Staphylococcus aureus [11] = experiment: Antimicrobial activity against SCCmec type II vancomycin-intermediate Staphylococcus aureus isolate 6zjsau7 by agar dilution method; in short: as §1
Staphylococcus aureus [12] = experiment: Antimicrobial activity against SCCmec type IV vancomycin-intermediate Staphylococcus aureus isolate 06b41 by agar dilution method; in short: as §1
Staphylococcus aureus [13] = experiment: Antimicrobial activity against SCCmec type III vancomycin-intermediate Staphylococcus aureus isolate sh07043 by agar dilution method; in short: as §1
Staphylococcus aureus [14] = experiment: Antimicrobial activity against SCCmec type III vancomycin-intermediate Staphylococcus aureus isolate b3k5923 by agar dilution method; in short: as §1
Staphylococcus aureus [15] = experiment: Antimicrobial activity against SCCmec type III vancomycin-intermediate Staphylococcus aureus isolate b2k3421 by agar dilution method; in short: as §1
Staphylococcus aureus [16] = experiment: Antimicrobial activity against SCCmec type II vancomycin-intermediate Staphylococcus aureus isolate sh06024 by agar dilution method; in short: as §1
Staphylococcus aureus [17] = experiment: Antimicrobial activity against SCCmec type III vancomycin-intermediate Staphylococcus aureus isolate 13b16 by agar dilution method; in short: as §1
Staphylococcus aureus [18] = experiment: Antimicrobial activity against SCCmec type III vancomycin-intermediate Staphylococcus aureus isolate b4k6307 by agar dilution method; in short: as §1
Staphylococcus aureus [19] = experiment: Antimicrobial activity against SCCmec type III vancomycin-intermediate Staphylococcus aureus isolate b5k3578 by agar dilution method; in short: as §1
Staphylococcus aureus [20] = experiment: Antimicrobial activity against SCCmec type II vancomycin-intermediate Staphylococcus aureus isolate 07b63 by agar dilution method; in short: as §1
Staphylococcus aureus [21] = experiment: Antimicrobial activity against SCCmec type III vancomycin-intermediate Staphylococcus aureus isolate gz06040 by agar dilution method; in short: as §1
Staphylococcus aureus [22] = experiment: Antimicrobial activity against SCCmec type III vancomycin-intermediate Staphylococcus aureus isolate 11b091 by agar dilution method; in short: as §1
Staphylococcus aureus [23] = experiment: Antimicrobial activity against SCCmec type III vancomycin-intermediate Staphylococcus aureus isolate b5k3529 by agar dilution method; in short: as §1
Staphylococcus aureus [24] = experiment: Antimicrobial activity against SCCmec type III vancomycin-intermediate Staphylococcus aureus isolate xa07029 by agar dilution method; in short: as §1
Staphylococcus aureus [25] = experiment: Antimicrobial activity against SCCmec type II vancomycin-intermediate Staphylococcus aureus isolate 4sy39 by agar dilution method; in short: as §1
Staphylococcus aureus [26] = experiment: Antimicrobial activity against SCCmec type III vancomycin-intermediate Staphylococcus aureus isolate 5zjsau3 by agar dilution method; in short: as §1
Staphylococcus aureus [27] = experiment: Antimicrobial activity against SCCmec type III vancomycin-intermediate Staphylococcus aureus isolate zj07028 by agar dilution method; in short: as §1
Staphylococcus aureus [28] = experiment: Antimicrobial activity against vancomycin-susceptible Staphylococcus aureus assessed as growth inhibition at 2 times MIC; set-up: scale not given: the % may be the effect or the level left
Staphylococcus aureus [29] = experiment: Antimicrobial activity against heterogeneous vancomycin-intermediate Staphylococcus aureus by agar dilution method; in short: as §1
Staphylococcus aureus [30] = experiment: Antimicrobial activity against heterogeneous vancomycin-intermediate Staphylococcus aureus assessed as growth inhibition at 2 times MIC; set-up: scale not given: the % may be the effect or the level left
Staphylococcus aureus [31] = experiment: Antimicrobial activity against heterogeneous vancomycin-intermediate Staphylococcus aureus assessed as intermediate isolates by agar dilution method
In short: (§2)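 MICs by agar dilution for all 200 MRSA blood isolates (oxacillin, rifampin, gentamicin, levofloxacin, erythromycin, vancomycin, teicoplanin, tigecycline, ceftobiprole, linezolid). Isolates were grouped by PAP-AUC ratio against S. aureus Mu3: below 0.9 VSSA, 0.9 to 1.3 hVISA, 1.3 or more VISA.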

Staphylococcus aureus [32] = experiment: Antimicrobial activity against heterogeneous vancomycin-susceptible Staphylococcus aureus assessed as susceptible isolates by agar dilution method; in short: as §2
Staphylococcus aureus [33] = experiment: Antimicrobial activity against vancomycin-intermediate Staphylococcus aureus by agar dilution method; in short: as §1
Staphylococcus aureus [34] = experiment: Antimicrobial activity against heterogeneous vancomycin-intermediate Staphylococcus aureus assessed as growth inhibition at 0.125 times MIC; set-up: scale not given: the % may be the effect or the level left
Staphylococcus aureus [35] = experiment: Antimicrobial activity against vancomycin-susceptible Staphylococcus aureus assessed as growth inhibition at 4 times MIC; set-up: scale not given: the % may be the effect or the level left
Staphylococcus aureus [36] = experiment: Antimicrobial activity against heterogeneous vancomycin-intermediate Staphylococcus aureus assessed as growth inhibition at 0.5 times MIC; set-up: scale not given: the % may be the effect or the level left
Staphylococcus aureus [37] = experiment: Antimicrobial activity against vancomycin-susceptible Staphylococcus aureus assessed as growth inhibition at 0.5 times MIC; set-up: scale not given: the % may be the effect or the level left
Staphylococcus aureus [38] = experiment: Antimicrobial activity against vancomycin-susceptible Staphylococcus aureus assessed as growth inhibition at 16 times MIC; set-up: scale not given: the % may be the effect or the level left
Staphylococcus aureus [39] = experiment: Antimicrobial activity against vancomycin-susceptible Staphylococcus aureus by agar dilution method; in short: as §1
Staphylococcus aureus [40] = experiment: Antimicrobial activity against vancomycin-susceptible Staphylococcus aureus assessed as growth inhibition at 0.25 times MIC; set-up: scale not given: the % may be the effect or the level left
Staphylococcus aureus [41] = experiment: Antimicrobial activity against vancomycin-susceptible Staphylococcus aureus assessed as growth inhibition at MIC; set-up: scale not given: the % may be the effect or the level left
Staphylococcus aureus [42] = experiment: Antimicrobial activity against heterogeneous vancomycin-intermediate Staphylococcus aureus assessed as growth inhibition at 0.25 times MIC; set-up: scale not given: the % may be the effect or the level left
Staphylococcus aureus [43] = experiment: Antimicrobial activity against heterogeneous vancomycin-intermediate Staphylococcus aureus assessed as susceptible isolates by agar dilution method; in short: as §2
Staphylococcus aureus [44] = experiment: Antimicrobial activity against heterogeneous vancomycin-susceptible Staphylococcus aureus assessed as intermediate isolates by agar dilution method
Staphylococcus aureus [45] = experiment: Antimicrobial activity against vancomycin-susceptible Staphylococcus aureus assessed as growth inhibition at 0.125 times MIC; set-up: scale not given: the % may be the effect or the level left
Staphylococcus aureus [46] = experiment: Antimicrobial activity against heterogeneous vancomycin-intermediate Staphylococcus aureus assessed as growth inhibition at MIC; set-up: scale not given: the % may be the effect or the level left
Staphylococcus aureus [47] = experiment: Antimicrobial activity against heterogeneous vancomycin-intermediate Staphylococcus aureus assessed as growth inhibition at 16 times MIC; set-up: scale not given: the % may be the effect or the level left
Staphylococcus aureus [48] = experiment: Antimicrobial activity against heterogeneous vancomycin-intermediate Staphylococcus aureus assessed as growth inhibition at 4 times MIC; set-up: scale not given: the % may be the effect or the level left

## C[C@H]1COc2c(N3CCN(C)CC3)c(F)cc3c(=O)c(C(=O)O)cn1c23.C[C@H]1COc2c(N3CCN(C)CC3)c(F)cc3c(=O)c(C(=O)O)cn1c23.O [LEVOFLOXACIN]
Staphylococcus aureus [1]
  MIC: 32 µg/mL
Staphylococcus aureus [2]
  MIC: 32 µg/mL
Staphylococcus aureus [3]
  MIC: 64 µg/mL
Staphylococcus aureus [4]
  MIC: 16 µg/mL
Staphylococcus aureus [5]
  MIC: 64 µg/mL
Staphylococcus aureus [6]
  MIC: 4 µg/mL
Staphylococcus aureus [7]
  MIC: 16 µg/mL
Staphylococcus aureus [8]
  MIC: 8 µg/mL
Staphylococcus aureus [9]
  MIC: 32 µg/mL
Staphylococcus aureus [10]
  MIC: 64 µg/mL
Staphylococcus aureus [11]
  MIC: 32 µg/mL
Staphylococcus aureus [12]
  MIC: 0.25 µg/mL
Staphylococcus aureus [13]
  MIC: 32 µg/mL
Staphylococcus aureus [14]
  MIC: 32 µg/mL
Staphylococcus aureus [15]
  MIC: 16 µg/mL
Staphylococcus aureus [16]
  MIC: 8 µg/mL
Staphylococcus aureus [17]
  MIC: 32 µg/mL
Staphylococcus aureus [18]
  MIC: 4 µg/mL
Staphylococcus aureus [19]
  MIC: 16 µg/mL
Staphylococcus aureus [20]
  MIC: 8 µg/mL
Staphylococcus aureus [21]
  MIC: 64 µg/mL
Staphylococcus aureus [22]
  MIC: 32 µg/mL
Staphylococcus aureus [23]
  MIC: 16 µg/mL
Staphylococcus aureus [24]
  MIC: 8 µg/mL
Staphylococcus aureus [25]
  MIC: 16 µg/mL
Staphylococcus aureus [26]
  MIC: 16 µg/mL
Staphylococcus aureus [27]
  MIC: 8 µg/mL

## CC(=O)NC[C@H]1CN(c2ccc(N3CCOCC3)c(F)c2)C(=O)O1 [LINEZOLID]
Staphylococcus aureus [28]
  Activity: 100%
Staphylococcus aureus [29]
  MIC50: 1 µg/mL (≈ 2.96 µM)
  MIC90: 2 µg/mL (≈ 5.93 µM)
Staphylococcus aureus [1]
  MIC: 0.5 µg/mL (≈ 1.48 µM)
Staphylococcus aureus [30]
  Activity: 100%
Staphylococcus aureus [2]
  MIC: 1 µg/mL (≈ 2.96 µM)
Staphylococcus aureus [3]
  MIC: 1 µg/mL (≈ 2.96 µM)
Staphylococcus aureus [31]
  Activity: 0%
Staphylococcus aureus [4]
  MIC: 0.5 µg/mL (≈ 1.48 µM)
Staphylococcus aureus [32]
  Activity: 100%
Staphylococcus aureus [33]
  MIC: 1 µg/mL (≈ 2.96 µM)
Staphylococcus aureus [34]
  Activity: 0%
Staphylococcus aureus [35]
  Activity: 100%
Staphylococcus aureus [6]
  MIC: 0.5 µg/mL (≈ 1.48 µM)
Staphylococcus aureus [36]
  Activity: 33.3%
Staphylococcus aureus [7]
  MIC: 1 µg/mL (≈ 2.96 µM)
Staphylococcus aureus [8]
  MIC: 1 µg/mL (≈ 2.96 µM)
Staphylococcus aureus [9]
  MIC: 1 µg/mL (≈ 2.96 µM)
Staphylococcus aureus [10]
  MIC: 1 µg/mL (≈ 2.96 µM)
Staphylococcus aureus [11]
  MIC: 1 µg/mL (≈ 2.96 µM)
Staphylococcus aureus [12]
  MIC: 1 µg/mL (≈ 2.96 µM)
Staphylococcus aureus [14]
  MIC: 0.5 µg/mL (≈ 1.48 µM)
Staphylococcus aureus [15]
  MIC: 0.5 µg/mL (≈ 1.48 µM)
Staphylococcus aureus [37]
  Activity: 31.2%
Staphylococcus aureus [16]
  MIC: 0.5 µg/mL (≈ 1.48 µM)
Staphylococcus aureus [38]
  Activity: 100%
Staphylococcus aureus [39]
  MIC50: 1 µg/mL (≈ 2.96 µM)
  MIC90: 2 µg/mL (≈ 5.93 µM)
Staphylococcus aureus [18]
  MIC: 0.5 µg/mL (≈ 1.48 µM)
Staphylococcus aureus [19]
  MIC: 0.5 µg/mL (≈ 1.48 µM)
Staphylococcus aureus [20]
  MIC: 1 µg/mL (≈ 2.96 µM)
Staphylococcus aureus [40]
  Activity: 1.16%
Staphylococcus aureus [21]
  MIC: 1 µg/mL (≈ 2.96 µM)
Staphylococcus aureus [41]
  Activity: 82.7%
Staphylococcus aureus [42]
  Activity: 0%
Staphylococcus aureus [23]
  MIC: 0.5 µg/mL (≈ 1.48 µM)
Staphylococcus aureus [24]
  MIC: 1 µg/mL (≈ 2.96 µM)
Staphylococcus aureus [25]
  MIC: 1 µg/mL (≈ 2.96 µM)
Staphylococcus aureus [43]
  Activity: 100%
Staphylococcus aureus [44]
  Activity: 0%
Staphylococcus aureus [45]
  Activity: 0.58%
Staphylococcus aureus [46]
  Activity: 85.2%
Staphylococcus aureus [26]
  MIC: 1 µg/mL (≈ 2.96 µM)
Staphylococcus aureus [47]
  Activity: 100%
Staphylococcus aureus [48]
  Activity: 100%
Staphylococcus aureus [27]
  MIC: 1 µg/mL (≈ 2.96 µM)
